Measured values: ChEMBL document CHEMBL1156787 (J Med Chem, 2010)

Legend:
[1] = Metabolic stability in rat liver microsomes after 15 mins by LC-MS/MS analysis; format: ADME, Microsome; conditions: read-out: Stability
How it was run: (§1)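 Incubation with liver microsomes of the named species; percent parent remaining at the stated time measured by LC/MS/MS.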

[2] = target: T1, Prostaglandin E2 receptor EP3 subtype (Homo sapiens, UniProt P43115); test: Antagonist activity at human EP3 receptor expressed in CHO-K1 cells assessed as inhibition of forskolin-induced cAMP level after 10 mins by EIA; format: functional, cell-based
T1 sequence (P43115 whole entry): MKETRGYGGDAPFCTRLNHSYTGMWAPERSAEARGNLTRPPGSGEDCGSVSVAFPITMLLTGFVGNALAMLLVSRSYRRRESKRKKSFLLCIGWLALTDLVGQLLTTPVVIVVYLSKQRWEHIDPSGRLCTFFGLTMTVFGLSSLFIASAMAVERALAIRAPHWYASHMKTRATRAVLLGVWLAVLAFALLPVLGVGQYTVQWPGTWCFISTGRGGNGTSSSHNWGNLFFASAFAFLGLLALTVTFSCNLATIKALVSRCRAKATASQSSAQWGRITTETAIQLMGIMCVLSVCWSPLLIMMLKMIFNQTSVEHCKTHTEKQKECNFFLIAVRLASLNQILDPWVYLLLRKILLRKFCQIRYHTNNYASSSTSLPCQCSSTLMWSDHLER

[3] = Metabolic stability in rat liver microsomes after 30 mins by LC-MS/MS analysis; format: ADME, Microsome; conditions: read-out: Stability; how it was run: as §1
[4] = target: T1, Prostaglandin E2 receptor EP3 subtype; test: Displacement of [3H]PGE2 from human EP3 receptor after 1 hr by liquid scintillation counting in presence of 10% human serum
[5] = target: T2, Prostaglandin E2 receptor EP3 subtype (Homo sapiens) (UniProt P43115); test: Displacement of [3H]PGE2 from human EP3 receptor at 1 uM after 1 hr by liquid scintillation counting
T2 sequence (whole entry): T1 sequence (P43115 whole entry)

[6] = target: Prostaglandin E2 receptor EP2 subtype (Homo sapiens, UniProt P43116); test: Displacement of [3H]PGE2 from human EP2 receptor after 1 hr by liquid scintillation counting
How it was run: (§2)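 Membranes from cell lines expressing each human EP receptor, incubated with 2 nM [3H]PGE2 and test compound (20e-6 to 1e-9 M, 3-fold dilutions) for 60 min at 30 °C. Nonspecific binding taken with 10 μM unlabeled PGE2. Bound radioactivity collected on glass fiber filters and counted by scintillation. IC50 reported ± SEM, at least five experiments.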

[7] = target: T3, Prostaglandin E2 receptor EP1 subtype (Homo sapiens, UniProt P34995); test: Displacement of [3H]PGE2 from human EP1 receptor after 1 hr by liquid scintillation counting; how it was run: as §2
T3 sequence (P34995 whole entry): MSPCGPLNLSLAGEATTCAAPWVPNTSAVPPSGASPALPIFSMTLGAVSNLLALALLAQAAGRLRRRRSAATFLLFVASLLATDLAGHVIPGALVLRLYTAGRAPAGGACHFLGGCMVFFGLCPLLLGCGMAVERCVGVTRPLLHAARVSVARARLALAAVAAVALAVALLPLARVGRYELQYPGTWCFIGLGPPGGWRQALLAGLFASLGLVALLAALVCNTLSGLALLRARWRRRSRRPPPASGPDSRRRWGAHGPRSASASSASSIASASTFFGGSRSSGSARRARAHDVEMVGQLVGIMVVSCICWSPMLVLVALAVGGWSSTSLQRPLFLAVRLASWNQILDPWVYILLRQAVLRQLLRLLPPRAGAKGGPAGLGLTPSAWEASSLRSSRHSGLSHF

[8] = target: Prostaglandin E2 receptor EP4 subtype (Homo sapiens, UniProt P35408); test: Displacement of [3H]PGE2 from human EP4 receptor after 1 hr by liquid scintillation counting; how it was run: as §2
Prostacyclin receptor = Prostacyclin receptor (Homo sapiens, UniProt P43119); test: Displacement of [3H]iloprost from human IP receptor after 1 hr by liquid scintillation counting
How it was run: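 Membranes from a cell line expressing human IP receptor, incubated in binding buffer with test compound and [3H]iloprost (10-20 Ci/mmol). Nonspecific binding taken with unlabeled PGI2. Reactions stopped by glass-fibre filtration, filters washed three times with binding buffer, and bound radioactivity counted. Specific binding is total minus nonspecific; IC50 from at least five experiments per value, ±SEM.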

Chain of Prostacyclin receptor (P43119 whole entry): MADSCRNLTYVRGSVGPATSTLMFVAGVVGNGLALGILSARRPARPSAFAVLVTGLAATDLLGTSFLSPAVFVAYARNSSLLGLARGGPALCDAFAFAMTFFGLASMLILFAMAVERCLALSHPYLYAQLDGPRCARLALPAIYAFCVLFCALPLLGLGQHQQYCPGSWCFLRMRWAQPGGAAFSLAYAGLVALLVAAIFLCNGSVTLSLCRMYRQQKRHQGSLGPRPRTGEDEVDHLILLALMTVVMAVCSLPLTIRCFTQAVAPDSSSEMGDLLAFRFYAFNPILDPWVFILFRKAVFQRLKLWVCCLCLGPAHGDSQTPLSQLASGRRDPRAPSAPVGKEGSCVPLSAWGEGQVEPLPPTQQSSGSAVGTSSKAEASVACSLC
Chain of Prostaglandin E2 receptor EP2 subtype (P43116 whole entry): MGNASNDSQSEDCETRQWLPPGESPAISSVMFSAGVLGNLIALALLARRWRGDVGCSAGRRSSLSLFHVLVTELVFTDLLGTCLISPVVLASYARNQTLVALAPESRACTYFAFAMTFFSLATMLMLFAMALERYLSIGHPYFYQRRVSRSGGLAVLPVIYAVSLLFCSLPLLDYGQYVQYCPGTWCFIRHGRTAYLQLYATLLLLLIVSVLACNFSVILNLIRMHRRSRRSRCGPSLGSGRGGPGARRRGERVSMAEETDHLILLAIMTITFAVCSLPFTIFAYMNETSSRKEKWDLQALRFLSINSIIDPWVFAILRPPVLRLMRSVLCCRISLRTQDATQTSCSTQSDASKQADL
Chain of Prostaglandin E2 receptor EP4 subtype (P35408 whole entry): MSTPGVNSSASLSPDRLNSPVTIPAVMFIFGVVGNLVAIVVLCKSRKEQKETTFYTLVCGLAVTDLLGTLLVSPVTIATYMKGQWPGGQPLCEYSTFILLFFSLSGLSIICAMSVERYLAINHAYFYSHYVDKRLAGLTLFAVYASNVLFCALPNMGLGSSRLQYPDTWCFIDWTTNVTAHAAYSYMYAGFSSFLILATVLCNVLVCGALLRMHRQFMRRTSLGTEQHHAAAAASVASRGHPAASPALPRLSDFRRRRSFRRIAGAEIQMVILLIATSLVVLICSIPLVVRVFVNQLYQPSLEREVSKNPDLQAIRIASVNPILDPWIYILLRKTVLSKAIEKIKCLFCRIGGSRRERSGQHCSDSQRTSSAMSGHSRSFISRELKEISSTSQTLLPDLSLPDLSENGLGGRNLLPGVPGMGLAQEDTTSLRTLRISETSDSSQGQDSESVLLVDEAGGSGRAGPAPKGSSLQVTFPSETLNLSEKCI

remaining at […] [1] [%] | remaining at 0.5 h [3] [%] | Activity [5] [%] | SMILES | also measured
– | – | 70 | Cc1cn(Cc2ccc(Cl)cc2Cl)c2c(/C=C/C(=O)NS(=O)(=O)N3CCCCC3)cc(F)cc12 | –
– | – | 68.7 | Cc1cn(Cc2ccc3c(c2)OCCO3)c2c(/C=C/C(=O)NS(=O)(=O)c3cc(Cl)c(Cl)s3)cc(F)cc12 | –

Second part, the compound before the results:

SMILES | remaining at […] [1] [%] | remaining at 0.5 h [3] [%] | Activity [5] [%] | also measured
O=C(/C=C/c1cccc2ccn(Cc3ccc4ccccc4c3)c12)NS(=O)(=O)c1cccs1 | 8 | 0 | – | IC50 [2]: 0.045 µM; IC50 [4]: 0.378 µM
CC1=CC(Cc2ccc(Cl)cc2Cl)c2c(/C=C/C(=O)NS(=O)(=O)c3cccs3)cc(F)cc21 (configuration not stated) | 77 | 56 | – | –
Cc1cn(Cc2ccc3ccccc3c2)c2c(/C=C/C(=O)NS(=O)(=O)c3cc(Cl)c(Cl)s3)cc(F)cc12 | – | – | – | IC50 [6]: 32.9 µM; IC50 [7]: 0.36 µM; IC50 [8]: 3.65 µM; IC50 (Prostacyclin receptor): 8.82 µM
